Data taken from ChEMBL document CHEMBL1212864, “Synthesis of novel 3,5-diaryl pyrazole derivatives using combinatorial chemistry as inhibitors of tyrosinase as well as potent anticancer, anti-inflammatory agents” (Bioorg Med Chem, 2010).

How the values were obtained:
MCF7 [1] = assay: Anticancer activity against human MCF7 cells at 10 uM after 24 hrs; assay type: functional
PC-3 [2] = assay: Anticancer activity against human PC3 cells at 10 uM after 24 hrs; assay type: functional
HL-60 [3] = assay: Anticancer activity against human HL60 cells at 10 uM after 24 hrs; assay type: functional
NCI-H460 [4] = assay: Anticancer activity against human H460 cells at 10 uM after 24 hrs; assay type: functional
HCT-116 [5] = assay: Anticancer activity against human HCT116 cells at 10 uM after 24 hrs; assay type: functional
THP-1 [6] = assay: Antiinflammatory activity against human THP1 cells assessed as inhibition of LPS-induced TNFalpha release at 10 uM after 24 hrs; assay type: functional; details: THP-1, 24 h
In short: (§1)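 Human THP-1 cells were grown in RPMI 1640 with 10% FBS, penicillin and streptomycin, then differentiated with PMA. Test agents in 0.5% DMSO were preincubated with cells for 30 min at 37 °C before E. coli 0127:B8 LPS was added. Cytokine release was measured by the manufacturer's (BD Biosciences) method and expressed as percent inhibition versus control; IC50 values came from nonlinear regression.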

THP-1 [7] = assay: Antiinflammatory activity against human THP1 cells assessed as inhibition of LPS-induced IL6 release at 10 uM after 24 hrs; assay type: functional; details: THP-1, 24 h; in short: as §1
Tyrosinase [8] = biological target: T1, Tyrosinase (Agaricus bisporus, UniProt O42713); assay: Inhibition of mashroom tyrosinase
T1 sequence (O42713 whole entry): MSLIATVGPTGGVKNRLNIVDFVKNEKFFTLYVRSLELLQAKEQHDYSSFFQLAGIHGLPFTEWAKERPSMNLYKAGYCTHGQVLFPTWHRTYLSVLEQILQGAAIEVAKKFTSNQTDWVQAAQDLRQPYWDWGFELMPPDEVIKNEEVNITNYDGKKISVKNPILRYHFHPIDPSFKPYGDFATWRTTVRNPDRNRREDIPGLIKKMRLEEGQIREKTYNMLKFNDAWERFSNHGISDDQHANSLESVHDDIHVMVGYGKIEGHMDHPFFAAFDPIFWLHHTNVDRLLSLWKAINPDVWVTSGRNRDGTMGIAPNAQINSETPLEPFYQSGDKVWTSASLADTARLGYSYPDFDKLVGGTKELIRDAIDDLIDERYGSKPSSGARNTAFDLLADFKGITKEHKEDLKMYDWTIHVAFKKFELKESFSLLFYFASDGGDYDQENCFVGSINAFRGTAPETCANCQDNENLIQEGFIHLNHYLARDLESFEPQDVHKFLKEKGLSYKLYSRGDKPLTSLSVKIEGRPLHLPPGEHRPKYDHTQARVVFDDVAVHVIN
In short: (§2)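 Mushroom tyrosinase diphenolase activity (L-DOPA substrate) or monophenolase activity (L-tyrosine substrate) in 0.25 M phosphate buffer, pH 6.8, at 30 °C. Samples were first dissolved in DMSO. Dopachrome formation was followed spectrophotometrically at 475 nm.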

Tyrosinase [9] = biological target: T1, Tyrosinase; assay: Inhibition of mashroom tyrosinase assessed as oxidation of L-DOPA; in short: as §2
MCF7 [10] = assay: Anticancer activity against human MCF7 cells at 0.5 uM after 24 hrs; assay type: functional
PC-3 [11] = assay: Anticancer activity against human PC3 cells at 0.5 uM after 24 hrs; assay type: functional
HL-60 [12] = assay: Anticancer activity against human HL60 cells at 0.5 uM after 24 hrs; assay type: functional
NCI-H460 [13] = assay: Anticancer activity against human H460 cells at 0.5 uM after 24 hrs; assay type: functional
HCT-116 [14] = assay: Anticancer activity against human HCT116 cells at 0.5 uM after 24 hrs; assay type: functional
THP-1 [15] = assay: Antiinflammatory activity against human THP1 cells assessed as inhibition of LPS-induced TNFalpha release at 1 uM after 24 hrs; assay type: functional; parameters: scale not given: the % may be the effect or the level left; in short: as §1
THP-1 [16] = assay: Antiinflammatory activity against human THP1 cells assessed as inhibition of LPS-induced IL6 release at 1 uM after 24 hrs; assay type: functional; parameters: scale not given: the % may be the effect or the level left; in short: as §1
[17] = Cytotoxicity against […] at 1 uM; assay type: cell-based
In short: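 Cytotoxicity was measured with the CCK-8 kit in PMA-differentiated THP-1 cells at the same time as the LPS-induced cytokine release assay. Test agents were given in 0.5% DMSO with a 30 min preincubation at 37 °C before LPS.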

Compound | Activity (MCF7 [1]) [%] | Activity (PC-3 [2]) [%] | Activity (HL-60 [3]) [%] | Activity (NCI-H460 [4]) [%] | Activity (HCT-116 [5]) [%] | inhibition at 10 µM (THP-1 [6]) [%] | inhibition at 10 µM (THP-1 [7]) [%] | IC50 (Tyrosinase [8]) [µM] | Ki (Tyrosinase [8]) [µM] | IC50 (Tyrosinase [9]) [µM] | Ki (Tyrosinase [9]) [µM] | Activity (MCF7 [10]) [%] | Activity (PC-3 [11]) [%] | Activity (HL-60 [12]) [%] | Activity (NCI-H460 [13]) [%] | Activity (HCT-116 [14]) [%] | Activity (THP-1 [15]) [%] | Activity (THP-1 [16]) [%] | Activity [17] [%]
COc1cc(OC)c(C2CCN(C)C2CO)c(O)c1-c1cc(-c2ccc(Cl)cc2)[nH]n1 (centres undefined) | 61 | 65 | 63 | 58 | 55 | 16 | 35 |  |  |  |  |  |  |  |  |  |  |  | 
COc1cc(OC)c(C2CCN(C)C2CO)c(O)c1-c1cc(-c2ccccc2C)[nH]n1 (centres undefined) | 11 | 17 | 14 | 18 | 16 | 0 | 13 |  |  |  |  |  |  |  |  |  |  |  | 
COc1cc(OC)c(C2CCN(C)C2CO)c(O)c1-c1cc(-c2ccccc2Br)[nH]n1 (centres undefined) | 55 | 51 | 62 | 53 | 61 | 19 | 39 |  |  |  |  |  |  |  |  |  |  |  | 
COc1cc(OC)c(C2CCN(C)C2CO)c(O)c1-c1cc(-c2ccccc2F)[nH]n1 (centres undefined) | 15 | 21 | 19 | 23 | 19 | 0 | 11 |  |  |  |  |  |  |  |  |  |  |  | 
COc1cc(OC)c(C2CCN(C)C2CO)c(O)c1-c1cc(-c2ccc([N+](=O)[O-])cc2Cl)[nH]n1 (centres undefined) | 61 | 65 | 63 | 65 | 67 | 21 | 42 | 17.8 | 9.85 | 21.5 | 14.6 |  |  |  |  |  |  |  | 
COc1ccc(-c2cc(-c3c(OC)cc(OC)c(C4CCN(C)C4CO)c3O)n[nH]2)c(OC)c1 (centres undefined) | 21 | 16 | 24 | 19 | 17 | 0 | 11 | 1.75 | 0.84 | 2.84 | 0.96 |  |  |  |  |  |  |  | 
COc1cc(OC)c(C2CCN(C)C2CO)c(O)c1-c1cc(-c2ccc(F)cc2)[nH]n1 (centres undefined) | 19 | 15 | 26 | 16 | 21 | 11 | 28 | 15.5 | 11.2 | 19.6 | 12.6 |  |  |  |  |  |  |  | 
COc1cc(OC)c(C2CCN(C)C2CO)c(O)c1-c1cc(-c2ccc(C)cc2)[nH]n1 (centres undefined) | 17 | 11 | 21 | 13 | 19 | 0 | 10 |  |  |  |  |  |  |  |  |  |  |  | 
COc1cc(OC)c(C2CCN(C)C2CO)c(O)c1-c1cc(-c2cccc(Cl)c2)[nH]n1 (centres undefined) | 59 | 67 | 61 | 55 | 63 | 11 | 35 |  |  |  |  |  |  |  |  |  |  |  | 
COc1cc(OC)c(C2CCN(C)C2CO)c(O)c1-c1cc(-c2ccc(Br)cc2)[nH]n1 (centres undefined) | 63 | 59 | 57 | 61 | 49 | 17 | 31 |  |  |  |  |  |  |  |  |  |  |  | 
COc1cc(OC)c(C2CCN(C)C2CO)c(O)c1-c1cc(-c2cccc(Br)c2)[nH]n1 (centres undefined) | 65 | 58 | 52 | 61 | 59 | 13 | 43 |  |  |  |  |  |  |  |  |  |  |  | 
COc1cc(OC)c(C2CCN(C)C2CO)c(O)c1-c1cc(-c2ccccc2Cl)[nH]n1 (centres undefined) | 63 | 69 | 67 | 69 | 73 | 24 | 47 | 22.8 | 10.6 | 29.4 | 11.8 |  |  |  |  |  |  |  | 
CN1CC[C@H](c2c(O)cc(O)c3c(=O)cc(-c4ccccc4Cl)oc23)[C@H](O)C1 [ALVOCIDIB] |  |  |  |  |  |  |  |  |  |  |  | 74 | 77 | 72 | 78 | 87 |  |  | 
C[C@@H]1C[C@H]2[C@@H]3CCC4=CC(=O)C=C[C@]4(C)[C@@]3(F)[C@@H](O)C[C@]2(C)[C@@]1(O)C(=O)CO [DEXAMETHASONE] |  |  |  |  |  |  |  |  |  |  |  |  |  |  |  |  | 71 | 85 | 0
COc1ccccc1-c1cc(-c2c(OC)cc(OC)c(C3CCN(C)C3CO)c2O)n[nH]1 (centres undefined) | 13 | 29 | 17 | 15 | 21 | 0 | 10 |  |  |  |  |  |  |  |  |  |  |  | 
COc1cc(OC)c(C2CCN(C)C2CO)c(O)c1-c1cc(-c2ccc(Cl)cc2Cl)[nH]n1 (centres undefined) | 58 | 63 | 59 | 61 | 59 | 18 | 41 |  |  |  |  |  |  |  |  |  |  |  | 
COc1ccc(-c2cc(-c3c(OC)cc(OC)c(C4CCN(C)C4CO)c3O)n[nH]2)cc1 (centres undefined) | 15 | 22 | 19 | 13 | 16 | 0 | 12 |  |  |  |  |  |  |  |  |  |  |  | 
